Published values pooled from the literature.
Each line is one published result; the experiments were not run side by side.
Target: Rho-associated protein kinase 1 (ROCK1, Homo sapiens, UniProt Q13464)

`C[C@H](c1ccnc(Nc2nc3ccc(-c4cc(N(C)C)ncn4)cc3[nH]2)c1)N1CCN(C(=O)CC(F)(F)F)CC1` gave a remaining binding of 100% (cell-free assay, competition with immobilised ligand; 0.1 µM).
The remaining binding of `O=C(Nc1c[nH]nc1C(=O)NC1CCNCC1)c1cc(F)cc(F)c1` is reported as 98% (binding, competition with immobilised ligand; 1 µM).
The remaining binding of `N[C@H]1CCN(c2nccc(-c3cnn4ncccc34)n2)C1` is reported as 73% (binding; 1 µM).
`c1cncc(-c2cccc(Nc3nccc(NC4CCCCC4)n3)c2)c1` has a remaining binding of 10% (binding, competition with immobilised ligand; 10 µM).
`CS(=O)(=O)N1CCCC(NC(=O)[C@H](CCC2CCCCC2)NC(=O)c2ccc(CNC(=O)c3cnc4ccccn34)cc2)C1` (stereo partly shown) has a remaining binding of 100% (cell-free assay, competition with immobilised ligand; 0.1 µM).
For `CN(c1nccc(-c2cnn3ncccc23)n1)C1CC1`, the remaining binding was 100% (binding; 1 µM).
With `C=CC(=O)N1CCC(C(=O)NCC(=O)N2CCN(c3nc(-c4cnc(N)nc4C(F)F)nc(N4CCOCC4)n3)CC2)CC1` the remaining binding was 100% (binding, competition with immobilised ligand; 1 µM).
With `CC1CCCN1c1nccc(-c2cnn3ncccc23)n1` (stereo not shown) the remaining binding was 100% (binding; 1 µM).
The remaining binding of `CC(C)CC(=O)N1CCc2nc(-c3ccc(Br)cc3)nc(N(C)Cc3ccccc3)c2C1` is reported as 78% (cell-free assay, competition with immobilised ligand; 0.1 µM).
With `c1cnn2ncc(-c3ccnc(N4CCC45COC5)n3)c2c1` the remaining binding was 77% (binding; 1 µM).
`Cc1c(NC(=O)c2cc(C(N)=O)nc3cc(F)ccc23)c(C(F)(F)F)nn1Cc1ccc(C#N)cc1` has a remaining binding of 97% (cell-free assay, competition with immobilised ligand; 1 µM).
`C[C@H]1CCN(c2nccc(-c3cnn4ncccc34)n2)C1` has a remaining binding of 81% (binding; 1 µM).
For `N#Cc1ccc(Nc2ccc3[nH]c(=O)[nH]c3c2)c(Cl)c1`, the remaining binding was 100% (cell-free assay, competition with immobilised ligand; 1 µM).
`Cc1cnc(Nc2ccc(C(=O)N3CCC(N4CCCC4)CC3)cc2)nc1-c1cc2ccccc2s1` has a remaining binding of 7.7% (binding, competition with immobilised ligand; 1 µM).
`COc1cnc(Nc2cccc(S(N)(=O)=O)c2)nc1N1CCN(c2ccccc2)C(=O)C1` has a remaining binding of 43% (binding, competition with immobilised ligand; 1 µM).
With `O=C(O)c1cc(-c2ccc(C3CCNCC3)cc2)c2ccc(-c3ccc(C(F)(F)F)cc3)cc2c1` the remaining binding was 100% (cell-free assay, competition with immobilised ligand; 1 µM).
For `O=C(NCCCN1CCOCC1)c1ccc(Nc2ncc(Cl)c(-c3ccc(Cl)s3)n2)cc1`, the remaining binding was 90% (binding, competition with immobilised ligand; 1 µM).
`CCC(=N\O)/C(C)=C/c1ccc(F)cc1` gave a remaining binding of 100% (cell-free assay, competition with immobilised ligand; 1 µM).
With `CNC(=O)[C@@H]1CC[C@@H](n2c(-c3ccc4cnccc4c3)nc3ccc(C(=O)NCc4cccc(C(N)=O)c4)cc32)C1` the remaining binding was 100% (binding, competition with immobilised ligand; 1 µM).
For `Nc1ncc2c(n1)-c1c([nH]c3ccc(C#CC4CC4)cc13)CCCC2`, the remaining binding was 100% (binding, competition with immobilised ligand; 1 µM).
For `O=C(c1ccc(Nc2ncc(Cl)c(-c3cc4ccccc4s3)n2)cc1)N1CCC(N2CCCC2)CC1`, the remaining binding was 4.5% (binding, competition with immobilised ligand; 1 µM).
With `CN(CCCC(F)(F)F)c1nccc(-c2cnn3ncccc23)n1` the remaining binding was 100% (binding; 1 µM).
